# In ChEMBL document CHEMBL1154290, “Synthesis and in vitro autoradiographic evaluation of a novel high-affinity radioiodinated ligand for imaging brain cannabinoid subtype-1 receptors” (Bioorg Med Chem Lett, 2009):
# pKi: −log10 of the molar value.
# Tests used:
# [1] = molecular target: 5-hydroxytryptamine receptor 1A (Homo sapiens, UniProt P08908); experiment: Displacement of [3H]8OH-DPAT from 5HT1A receptor at 10 uM by scintillation counting
# [2] = molecular target: Cannabinoid receptor 1 (Homo sapiens, UniProt P21554)
# [3] = molecular target: Translocator protein (Homo sapiens, UniProt P30536); experiment: Displacement of [3H]PK11195 from TSPO at 10 uM by scintillation counting
# [4] = molecular target: Alpha-2C adrenergic receptor (Homo sapiens, UniProt P18825); experiment: Displacement of [125I]Iodoclonidine from alpha-2C adrenergic receptor at 10 uM by scintillation counting
# [5] = molecular target: Mu-type opioid receptor (Homo sapiens, UniProt P35372); experiment: Displacement of [3H]DAMGO from mu opioid at 10 uM by scintillation counting
# [6] = molecular target: Cannabinoid receptor 2 (Homo sapiens, UniProt P34972); experiment: Displacement of [3H]CP-55940 from CB2 receptor by scintillation counting
# In short: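 CB2 affinity given as Ki from radioligand displacement, reported as mean ± SD of three determinations.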
# [7] = molecular target: Kappa-type opioid receptor (Homo sapiens, UniProt P41145); experiment: Displacement of [3H]U69593 from kappa opioid receptor at 10 uM by scintillation counting
# [8] = molecular target: 5-hydroxytryptamine receptor 1E (Homo sapiens) (UniProt P28566); experiment: Displacement of [3H]5-HT from 5HT1E (receptor) at 10 uM by scintillation counting; conditions: tested as the 125I-labelled form
# In short: (§1)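 Receptor-panel selectivity screen: test ligand at a single 10 μM concentration. Each site is assayed by inhibition of binding of its radioligand, read out as percent inhibition (n = 4).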
# [9] = molecular target: D(3) dopamine receptor (Homo sapiens) (UniProt P35462); experiment: Displacement of [3H]N-methylspiperone from dopamine D 3 ( receptor) at 10 uM by scintillation counting; conditions: tested as the 125I-labelled form; in short: as §1
# [10] = molecular target: 5-hydroxytryptamine receptor 2A (Homo sapiens) (UniProt P28223); experiment: Displacement of [3H]Ketanserin from 5HT2A (receptor) at 10 uM by scintillation counting; conditions: tested as the 125I-labelled form; in short: as §1
# [11] = molecular target: 5-hydroxytryptamine receptor 7 (Homo sapiens) (UniProt P34969); experiment: Displacement of [3H]LSD from 5HT7 (receptor) at 10 uM by scintillation counting; conditions: tested as the 125I-labelled form; in short: as §1
# [12] = molecular target: Vasopressin V2 receptor (Homo sapiens) (UniProt P30518); experiment: Displacement of [3H]vasopressin from vasopressin2 receptor at 10 uM by scintillation counting; conditions: tested as the 125I-labelled form; in short: as §1
# [13] = molecular target: 5-hydroxytryptamine receptor 5A (Homo sapiens) (UniProt P47898); experiment: Displacement of [3H]LSD from 5HT5A (receptor) at 10 uM by scintillation counting; conditions: tested as the 125I-labelled form; in short: as §1
# [14] = molecular target: D(4) dopamine receptor (Homo sapiens) (UniProt P21917); experiment: Displacement of [3H]N-methylspiperone from dopamine D 4 ( receptor) at 10 uM by scintillation counting; conditions: tested as the 125I-labelled form; in short: as §1
# [15] = molecular target: Alpha-1A adrenergic receptor (Homo sapiens) (UniProt P35348); experiment: Displacement of [3H]Prazosin from alpha-1A adrenergic receptor at 10 uM by scintillation counting; conditions: tested as the 125I-labelled form; in short: as §1
# [16] = molecular target: Delta-type opioid receptor (Homo sapiens) (UniProt P41143); experiment: Displacement of [3H]DADLE from delta opioid receptor at 10 uM by scintillation counting; conditions: tested as the 125I-labelled form; in short: as §1
# [17] = Displacement of [3H]DTG from […] opioid receptor at 10 uM by scintillation counting; conditions: tested as the 125I-labelled form; in short: as §1
# [18] = molecular target: 5-hydroxytryptamine receptor 1B (Homo sapiens) (UniProt P28222); experiment: Displacement [3H]GR127543 from 5HT1B (receptor) at 10 uM by scintillation counting; conditions: tested as the 125I-labelled form; in short: as §1
# [19] = molecular target: Beta-1 adrenergic receptor (Homo sapiens) (UniProt P08588); experiment: Displacement of [125I]Iodopindolol from beta-1 adrenergic receptor at 10 uM by scintillation counting; conditions: tested as the 125I-labelled form
# [20] = molecular target: 5-hydroxytryptamine receptor 1D (Homo sapiens) (UniProt P28221); experiment: Displacement [3H]GR127543 from 5HT1D (receptor) at 10 uM by scintillation counting; conditions: tested as the 125I-labelled form; in short: as §1
# [21] = molecular target: 5-hydroxytryptamine receptor 2C (Homo sapiens) (UniProt P28335); experiment: Inhibition of radioligand binding to 5HT1C (receptor) at 10 uM; conditions: tested as the 125I-labelled form; in short: as §1
# [22] = molecular target: Muscarinic acetylcholine receptor M2 (Homo sapiens) (UniProt P08172); experiment: Displacement of [3H]QNB from Muscarinic acetylcholine receptor M2 at 10 uM by scintillation counting; conditions: tested as the 125I-labelled form; in short: as §1
# [23] = molecular target: Sodium-dependent noradrenaline transporter (Homo sapiens) (UniProt P23975); experiment: Displacement of [3H]Nisoxetine from NET at 10 uM by scintillation counting; conditions: tested as the 125I-labelled form; in short: as §1
# [24] = molecular target: Vasopressin V1a receptor (Homo sapiens) (UniProt P37288); experiment: Displacement of [3H]vasopressin from vasopressin1A receptor at 10 uM by scintillation counting; conditions: tested as the 125I-labelled form; in short: as §1
# [25] = molecular target: Histamine H1 receptor (Homo sapiens) (UniProt P35367); experiment: Displacement of [3H]Pyrilamine from histamine H1 (receptor) at 10 uM by scintillation counting; conditions: tested as the 125I-labelled form; in short: as §1
# [26] = molecular target: Beta-2 adrenergic receptor (Homo sapiens) (UniProt P07550); experiment: Displacement of [125I]Iodopindolol from beta2 adrenergic receptor at 10 uM by scintillation counting; conditions: tested as the 125I-labelled form
# [27] = molecular target: D(2) dopamine receptor (Homo sapiens) (UniProt P14416); experiment: Displacement of [3H]N-methylspiperone from dopamine D 2( receptor) at 10 uM by scintillation counting; conditions: tested as the 125I-labelled form; in short: as §1
# [28] = molecular target: Histamine H2 receptor (Homo sapiens) (UniProt P25021); experiment: Displacement of [3H]Pyrilamine from histamine H2 (receptor) at 10 uM by scintillation counting; conditions: tested as the 125I-labelled form; in short: as §1
# [29] = molecular target: 5-hydroxytryptamine receptor 6 (Homo sapiens) (UniProt P50406); experiment: Displacement of [3H]LSD from 5HT6 (receptor) at 10 uM by scintillation counting; conditions: tested as the 125I-labelled form; in short: as §1
# [30] = molecular target: Muscarinic acetylcholine receptor M1 (Homo sapiens) (UniProt P11229); experiment: Displacement of [3H]QNB from Muscarinic acetylcholine receptor M1 at 10 uM by scintillation counting; conditions: tested as the 125I-labelled form; in short: as §1
# [31] = molecular target: 5-hydroxytryptamine receptor 2B (Homo sapiens) (UniProt P41595); experiment: Displacement of [3H]LSD from 5HT2B (receptor) at 10 uM by scintillation counting; conditions: tested as the 125I-labelled form; in short: as §1
# [32] = molecular target: Muscarinic acetylcholine receptor M3 (Homo sapiens) (UniProt P20309); experiment: Displacement of [3H]QNB from Muscarinic acetylcholine receptor M3 at 10 uM by scintillation counting; conditions: tested as the 125I-labelled form; in short: as §1
# [33] = molecular target: Muscarinic acetylcholine receptor M4 (Homo sapiens) (UniProt P08173); experiment: Displacement of [3H]QNB from Muscarinic acetylcholine receptor M4 at 10 uM by scintillation counting; conditions: tested as the 125I-labelled form; in short: as §1
# [34] = molecular target: Muscarinic acetylcholine receptor M5 (Homo sapiens) (UniProt P08912); experiment: Displacement of [3H]QNB from Muscarinic acetylcholine receptor M5 at 10 uM by scintillation counting; conditions: tested as the 125I-labelled form; in short: as §1
# [35] = molecular target: Histamine H3 receptor (Homo sapiens) (UniProt Q9Y5N1); experiment: Displacement of [3H]alpha-methylhistamine from histamine H3 (receptor) at 10 uM by scintillation counting; conditions: tested as the 125I-labelled form; in short: as §1
# [36] = molecular target: D(1A) dopamine receptor (Homo sapiens) (UniProt P21728); experiment: Displacement of [3H]SCH233930 from dopamine D 1 ( receptor) at 10 uM by scintillation counting; conditions: tested as the 125I-labelled form; in short: as §1
# [37] = molecular target: Alpha-2A adrenergic receptor (Homo sapiens) (UniProt P08913); experiment: Displacement of [3H]Clonidine from alpha-2A adrenergic receptor at 10 uM by scintillation counting; conditions: tested as the 125I-labelled form; in short: as §1
# [38] = molecular target: Alpha-1B adrenergic receptor (Homo sapiens) (UniProt P35368); experiment: Displacement of [3H]Prazosin from alpha-1B adrenergic receptor at 10 uM by scintillation counting; conditions: tested as the 125I-labelled form; in short: as §1
# [39] = molecular target: Sodium-dependent serotonin transporter (Homo sapiens) (UniProt P31645); experiment: Displacement of [3H]Citalopram from SERT at 10 uM by scintillation counting; conditions: tested as the 125I-labelled form; in short: as §1
# [40] = molecular target: Vasopressin V1b receptor (Homo sapiens) (UniProt P47901); experiment: Displacement of [3H]vasopressin from vasopressin1B receptor at 10 uM by scintillation counting; conditions: tested as the 125I-labelled form; in short: as §1
# [41] = molecular target: Sigma non-opioid intracellular receptor 1 (Homo sapiens) (UniProt Q99720); experiment: Displacement of [3H]Pentazocine from sigma1 opioid receptor at 10 uM by scintillation counting; conditions: tested as the 125I-labelled form; in short: as §1
# [42] = molecular target: 5-hydroxytryptamine receptor 2C (Homo sapiens) (UniProt P28335); experiment: Displacement of [3H]Mesulergine from 5HT2C (receptor) at 10 uM by scintillation counting; conditions: tested as the 125I-labelled form; in short: as §1
# [43] = molecular target: Beta-3 adrenergic receptor (Homo sapiens) (UniProt P13945); experiment: Displacement of [125I]Iodopindolol from beta3 adrenergic receptor at 10 uM by scintillation counting; conditions: tested as the 125I-labelled form
# [44] = molecular target: Alpha-2B adrenergic receptor (Homo sapiens) (UniProt P18089); experiment: Displacement of [3H]Clonidine from alpha-2B adrenergic receptor at 10 uM by scintillation counting; conditions: tested as the 125I-labelled form; in short: as §1
# [45] = molecular target: Histamine H4 receptor (Homo sapiens) (UniProt Q9H3N8); experiment: Displacement of [3H]Histamine from histamine H4 (receptor) at 10 uM by scintillation counting; conditions: tested as the 125I-labelled form; in short: as §1
# [46] = molecular target: 5-hydroxytryptamine receptor 3A (Homo sapiens) (UniProt P46098); experiment: Displacement of [3H]LY278584 from 5HT3 (receptor) at 10 uM by scintillation counting; conditions: tested as the 125I-labelled form; in short: as §1
# 5-hydroxytryptamine receptor 2C (Homo sapiens), sequence (P28335 whole entry): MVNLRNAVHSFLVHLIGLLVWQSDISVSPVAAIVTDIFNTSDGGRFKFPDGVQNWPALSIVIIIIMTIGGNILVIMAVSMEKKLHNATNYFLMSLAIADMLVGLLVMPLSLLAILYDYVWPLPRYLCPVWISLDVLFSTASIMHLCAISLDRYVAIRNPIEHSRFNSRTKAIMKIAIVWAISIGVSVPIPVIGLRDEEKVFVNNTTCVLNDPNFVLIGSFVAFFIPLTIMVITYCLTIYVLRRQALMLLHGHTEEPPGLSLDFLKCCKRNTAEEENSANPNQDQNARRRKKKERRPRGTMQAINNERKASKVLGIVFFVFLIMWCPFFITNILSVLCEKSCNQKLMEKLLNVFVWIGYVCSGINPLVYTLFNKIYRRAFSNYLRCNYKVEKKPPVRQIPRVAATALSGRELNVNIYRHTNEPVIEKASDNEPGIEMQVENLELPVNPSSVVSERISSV
# Beta-2 adrenergic receptor (Homo sapiens), sequence (P07550 whole entry, looked up): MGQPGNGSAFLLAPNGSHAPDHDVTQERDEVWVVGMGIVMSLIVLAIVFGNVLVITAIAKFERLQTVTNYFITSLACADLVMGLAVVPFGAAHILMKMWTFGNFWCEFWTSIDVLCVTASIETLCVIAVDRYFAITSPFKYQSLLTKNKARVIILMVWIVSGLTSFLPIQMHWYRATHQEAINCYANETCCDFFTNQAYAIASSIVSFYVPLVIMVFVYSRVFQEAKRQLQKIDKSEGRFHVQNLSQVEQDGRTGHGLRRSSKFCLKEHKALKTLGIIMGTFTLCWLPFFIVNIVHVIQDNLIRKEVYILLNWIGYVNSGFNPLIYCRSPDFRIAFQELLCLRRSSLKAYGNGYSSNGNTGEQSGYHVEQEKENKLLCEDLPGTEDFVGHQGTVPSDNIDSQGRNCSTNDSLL
# Vasopressin V1b receptor (Homo sapiens), sequence (P47901 whole entry): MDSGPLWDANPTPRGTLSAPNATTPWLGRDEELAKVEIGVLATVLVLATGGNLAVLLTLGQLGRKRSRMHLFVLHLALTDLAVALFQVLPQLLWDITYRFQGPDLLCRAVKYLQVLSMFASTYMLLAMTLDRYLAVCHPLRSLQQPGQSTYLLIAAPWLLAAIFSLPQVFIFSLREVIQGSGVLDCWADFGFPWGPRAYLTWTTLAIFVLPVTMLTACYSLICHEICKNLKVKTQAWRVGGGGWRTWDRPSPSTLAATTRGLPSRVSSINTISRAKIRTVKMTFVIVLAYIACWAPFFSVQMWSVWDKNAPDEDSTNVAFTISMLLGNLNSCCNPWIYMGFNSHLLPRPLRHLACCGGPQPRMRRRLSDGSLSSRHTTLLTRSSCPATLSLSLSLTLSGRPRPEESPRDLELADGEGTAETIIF
# Muscarinic acetylcholine receptor M1 (Homo sapiens), sequence (P11229 whole entry): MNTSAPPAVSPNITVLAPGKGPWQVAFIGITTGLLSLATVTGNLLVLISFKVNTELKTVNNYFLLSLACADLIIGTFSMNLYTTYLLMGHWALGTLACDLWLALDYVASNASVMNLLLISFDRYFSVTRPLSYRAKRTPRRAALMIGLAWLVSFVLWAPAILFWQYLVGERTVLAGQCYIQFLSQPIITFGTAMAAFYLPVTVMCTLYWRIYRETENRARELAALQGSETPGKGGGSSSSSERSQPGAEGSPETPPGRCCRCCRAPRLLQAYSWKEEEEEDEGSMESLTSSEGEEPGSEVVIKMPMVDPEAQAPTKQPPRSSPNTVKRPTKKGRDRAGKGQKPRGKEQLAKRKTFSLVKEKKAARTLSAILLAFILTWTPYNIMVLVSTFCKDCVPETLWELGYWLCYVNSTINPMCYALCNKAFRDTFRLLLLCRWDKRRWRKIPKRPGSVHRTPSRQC
# Histamine H4 receptor (Homo sapiens), sequence (Q9H3N8 whole entry): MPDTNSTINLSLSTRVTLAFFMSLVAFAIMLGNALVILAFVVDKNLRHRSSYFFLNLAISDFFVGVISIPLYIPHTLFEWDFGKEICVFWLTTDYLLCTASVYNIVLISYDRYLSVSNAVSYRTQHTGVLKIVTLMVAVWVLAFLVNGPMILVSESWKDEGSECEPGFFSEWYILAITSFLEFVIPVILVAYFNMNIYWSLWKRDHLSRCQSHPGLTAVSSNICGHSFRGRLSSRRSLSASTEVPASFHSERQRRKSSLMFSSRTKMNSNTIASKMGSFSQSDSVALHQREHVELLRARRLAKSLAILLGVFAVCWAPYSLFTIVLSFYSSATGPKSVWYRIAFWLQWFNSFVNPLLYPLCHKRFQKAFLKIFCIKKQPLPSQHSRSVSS
# Cannabinoid receptor 2, sequence (P34972 whole entry): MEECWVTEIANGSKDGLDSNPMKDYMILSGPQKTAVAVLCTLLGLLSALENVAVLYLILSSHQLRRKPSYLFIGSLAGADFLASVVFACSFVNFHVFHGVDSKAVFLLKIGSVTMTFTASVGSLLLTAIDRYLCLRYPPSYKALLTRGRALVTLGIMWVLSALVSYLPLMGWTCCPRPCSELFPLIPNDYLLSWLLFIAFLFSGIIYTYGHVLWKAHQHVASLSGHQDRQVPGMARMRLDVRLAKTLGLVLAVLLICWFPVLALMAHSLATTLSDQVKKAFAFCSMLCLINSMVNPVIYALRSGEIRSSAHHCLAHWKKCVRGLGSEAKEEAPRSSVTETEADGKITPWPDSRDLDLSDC
# Histamine H1 receptor (Homo sapiens), sequence (P35367 whole entry): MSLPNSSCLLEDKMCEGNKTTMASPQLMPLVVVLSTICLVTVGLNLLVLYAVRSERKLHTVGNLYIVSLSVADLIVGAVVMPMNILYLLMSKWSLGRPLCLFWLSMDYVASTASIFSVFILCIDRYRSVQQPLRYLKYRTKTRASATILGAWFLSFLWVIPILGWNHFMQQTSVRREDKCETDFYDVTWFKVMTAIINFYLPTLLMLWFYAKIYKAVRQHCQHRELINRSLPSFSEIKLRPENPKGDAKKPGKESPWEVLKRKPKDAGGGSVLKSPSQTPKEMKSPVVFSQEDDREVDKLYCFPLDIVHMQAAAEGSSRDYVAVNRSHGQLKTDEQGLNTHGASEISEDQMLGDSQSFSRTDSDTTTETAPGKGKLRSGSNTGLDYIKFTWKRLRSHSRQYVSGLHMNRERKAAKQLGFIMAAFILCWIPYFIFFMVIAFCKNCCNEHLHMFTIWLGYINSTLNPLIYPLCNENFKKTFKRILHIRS
# 5-hydroxytryptamine receptor 1A, sequence (P08908 whole entry): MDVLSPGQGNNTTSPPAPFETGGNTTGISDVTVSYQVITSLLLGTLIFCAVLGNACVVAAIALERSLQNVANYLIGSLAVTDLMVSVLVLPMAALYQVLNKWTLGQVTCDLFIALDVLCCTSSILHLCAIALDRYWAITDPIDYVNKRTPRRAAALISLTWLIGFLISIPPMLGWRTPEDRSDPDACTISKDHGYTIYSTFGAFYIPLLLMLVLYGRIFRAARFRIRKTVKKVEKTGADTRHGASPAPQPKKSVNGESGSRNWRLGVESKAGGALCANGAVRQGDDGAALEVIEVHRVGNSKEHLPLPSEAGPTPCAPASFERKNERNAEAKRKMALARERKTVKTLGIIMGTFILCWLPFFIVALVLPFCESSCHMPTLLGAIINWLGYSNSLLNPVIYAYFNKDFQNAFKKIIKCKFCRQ
# Alpha-1A adrenergic receptor (Homo sapiens), sequence (P35348 whole entry): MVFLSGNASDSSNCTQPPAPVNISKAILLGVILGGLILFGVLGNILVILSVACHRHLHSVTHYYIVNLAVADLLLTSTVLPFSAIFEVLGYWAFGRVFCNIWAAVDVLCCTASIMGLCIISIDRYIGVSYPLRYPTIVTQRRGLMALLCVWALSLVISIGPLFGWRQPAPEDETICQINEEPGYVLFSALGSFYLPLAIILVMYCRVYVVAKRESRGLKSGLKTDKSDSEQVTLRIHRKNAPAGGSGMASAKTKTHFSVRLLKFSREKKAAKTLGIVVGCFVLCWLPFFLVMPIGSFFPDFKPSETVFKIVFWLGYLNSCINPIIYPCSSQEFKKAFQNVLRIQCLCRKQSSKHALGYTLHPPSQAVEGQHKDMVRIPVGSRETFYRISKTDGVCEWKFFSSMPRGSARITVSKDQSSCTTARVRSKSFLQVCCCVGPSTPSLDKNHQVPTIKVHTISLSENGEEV
# Alpha-2A adrenergic receptor (Homo sapiens), sequence (P08913 whole entry): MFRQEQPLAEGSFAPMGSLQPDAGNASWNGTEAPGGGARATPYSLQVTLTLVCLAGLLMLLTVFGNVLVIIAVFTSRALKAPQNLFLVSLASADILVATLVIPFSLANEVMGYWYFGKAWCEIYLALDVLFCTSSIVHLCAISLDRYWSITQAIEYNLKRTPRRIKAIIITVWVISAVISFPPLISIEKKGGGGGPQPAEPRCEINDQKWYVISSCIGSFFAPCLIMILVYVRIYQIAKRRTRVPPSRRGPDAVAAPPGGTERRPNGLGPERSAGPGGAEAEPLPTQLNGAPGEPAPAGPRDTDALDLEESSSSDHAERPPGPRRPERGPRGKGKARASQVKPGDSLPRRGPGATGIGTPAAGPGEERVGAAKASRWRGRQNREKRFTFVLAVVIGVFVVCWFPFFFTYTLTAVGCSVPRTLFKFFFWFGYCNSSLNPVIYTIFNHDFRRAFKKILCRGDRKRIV
# 5-hydroxytryptamine receptor 1E (Homo sapiens), sequence (P28566 whole entry): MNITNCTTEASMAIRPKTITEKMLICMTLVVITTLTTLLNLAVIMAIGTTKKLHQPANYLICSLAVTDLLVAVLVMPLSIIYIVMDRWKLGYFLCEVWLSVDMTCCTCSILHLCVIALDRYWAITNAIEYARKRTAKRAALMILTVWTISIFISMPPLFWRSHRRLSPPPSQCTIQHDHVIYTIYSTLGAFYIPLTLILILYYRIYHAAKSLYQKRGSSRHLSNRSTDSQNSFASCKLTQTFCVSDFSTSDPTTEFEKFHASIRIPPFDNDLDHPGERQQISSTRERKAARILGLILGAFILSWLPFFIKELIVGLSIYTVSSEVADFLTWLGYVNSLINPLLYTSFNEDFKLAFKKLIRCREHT
# Sigma non-opioid intracellular receptor 1 (Homo sapiens), sequence (Q99720 whole entry): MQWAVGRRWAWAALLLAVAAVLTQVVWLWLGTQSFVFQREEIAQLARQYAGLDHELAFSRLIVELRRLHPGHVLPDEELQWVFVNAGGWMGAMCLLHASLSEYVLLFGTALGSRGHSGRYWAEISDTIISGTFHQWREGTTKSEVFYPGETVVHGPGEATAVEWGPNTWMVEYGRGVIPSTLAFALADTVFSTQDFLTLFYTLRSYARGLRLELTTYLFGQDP
compound,measurement,setting,value
COc1ccc(-c2c(C#N)c(C(=O)NN3CCCCC3)nn2-c2ccccc2[125I])cc1,pKi,[1],7.03
same,pKi,[2],8.47
same,pKi,[3],5.50
same,pKi,[4],< 5.00
same,pKi,[5],5.83
same,pKi,[6],6.26
same,pKi,[7],5.83
COc1ccc(-c2c(C#N)c(C(=O)NN3CCCCC3)nn2-c2ccccc2I)cc1,inhibition,[8],< 50%
same,inhibition,[9],< 50%
same,inhibition,[10],< 50%
same,inhibition,[11],< 50%
same,inhibition,[12],< 50%
same,inhibition,[13],< 50%
same,inhibition,[14],< 50%
same,inhibition,[15],< 50%
same,inhibition,[16],< 50%
same,inhibition,[17],< 50%
same,inhibition,[18],< 50%
same,inhibition,[19],< 50%
same,inhibition,[20],< 50%
same,inhibition,[21],< 50%
same,inhibition,[22],< 50%
same,inhibition,[23],< 50%
same,inhibition,[24],< 50%
same,inhibition,[25],< 50%
same,inhibition,[26],< 50%
same,inhibition,[27],< 50%
same,inhibition,[28],< 50%
same,inhibition,[29],< 50%
same,inhibition,[30],< 50%
same,inhibition,[31],< 50%
same,inhibition,[32],< 50%
same,inhibition,[33],< 50%
same,inhibition,[34],< 50%
same,inhibition,[35],< 50%
same,inhibition,[36],< 50%
same,inhibition,[37],< 50%
same,inhibition,[38],< 50%
same,inhibition,[39],< 50%
same,inhibition,[40],< 50%
same,inhibition,[41],< 50%
same,inhibition,[42],< 50%
same,inhibition,[43],< 50%
same,inhibition,[44],< 50%
same,inhibition,[45],< 50%
same,inhibition,[46],< 50%
